# Calls of active or inactive are those of the source. The rule behind the calls is not given here.
# Key:
# [1] = Genotoxicity in mouse MNMCA1 cells assessed as induction of micronuclei formation at 5 uM incubated for 24 hrs by measuring fold change by DAPI staining based analysis; format: toxicity, cell-based; settings: mnmca1, 24 h
# Quadruplex DNA [2] = assay: Stabilization of c-kit1 G4 quadruplex d(DNA AGGGAGGGCGCTGGGAGGAGGG) DNA (unknown origin) assessed as thermal stability by measuring difference in melting temperature t1/2 by circular dichroism spectroscopy (reference value: 54 +/- 0.5 degC); format: nucleic-acid assay
# Quadruplex DNA [3] = assay: Binding affinity toc-myc G4 quadruplex d(TTAGGGTTAGGGTTAGGGTTAGGGTT) DNA (unknown origin) assessed as dissociation constant by Microscale thermophoresis analysis; format: nucleic-acid assay
# Summary of the method: (§1)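 MST with Cy5.5-labelled G4 oligonucleotide held at 20 nM, folded in 5 mM potassium phosphate pH 7.0 with 20 mM KCl plus 0.1% Tween. Ligand in 1:2 serial dilution mixed 1:1 with DNA, 20% DMSO final. Kd taken from binding curves.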
# Quadruplex DNA [4] = assay: Binding affinity to c-kit1 G4 quadruplex d(DNA AGGGAGGGCGCTGGGAGGAGGG) DNA (unknown origin) assessed as dissociation constant by Microscale thermophoresis analysis; format: nucleic-acid assay; summary of the method: as §1
# U2OS [5] = assay: Cytotoxicity against human U2OS cells assessed as cell survival preincubated for 24 hrs with compound further incubated for 48 hrs in drug free medium by MTT assay; format: functional, cell-based
# Summary of the method: (§2)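 Exponentially growing cells seeded and treated 24 h after seeding with increasing concentrations for 24 h. Cells then recovered 48 h in drug-free medium. MTT added for 1 h at 37 °C, formazan dissolved in DMSO, absorbance read at 540 nm. IC50 from linear regression. Means ± SEM of two independent experiments in triplicate.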
# [6] = Stabilization of d(CGC GAA TTC GCG TIT CGC GAA TTC GCG) DNA hairpin (unknown origin) assessed as thermal stability by measuring difference in melting temperature t1/2 by circular dichroism spectroscopy (reference value: 75.4 +/- 0.2 degC)
# Summary of the method: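 CD melting of 15 μM annealed hairpin duplex in 5 mM K phosphate pH 7.0 with 20 mM KCl, with or without ligand at 2 molar equiv added to the folded DNA. The signal was followed at 252 nm from 20 to 100 °C at 1 °C/min, with T1/2 taken from a curve fit. ΔT1/2 is relative to DNA alone; duplicate runs, averaged.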
# Quadruplex DNA [7] = assay: Binding affinity to c-kit2 G4 quadruplex d(CGGGCGGGCGCTAGGGAGGGT) DNA (unknown origin) assessed as dissociation constant by Microscale thermophoresis analysis; format: nucleic-acid assay; summary of the method: as §1
# [8] = Stabilization of F-c-kit1-T (unknown origin) assessed as difference in melting temperature t1/2 in presence of d(CGC GAA TTC GCG TIT CGC GAA TTC GCG) DNA hairpin (unknown origin) measured at 1:50 G4 to hairpin DNA ratio by FRET assay
# Summary of the method: (§3)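 FRET melting of 0.2 μM prefolded FAM/TAMRA dual-labelled c-kit1 G4 in 5 mM K phosphate pH 7.0 with 20 mM KCl. Ligand was added at 2 molar equiv, with unlabelled hairpin competitor at 3 or 10 μM final (15 or 50 equiv relative to G4). FAM emission was read at 520 nm (excitation 492 nm) while heating at 0.2 °C/min over 15–90 °C. ΔT1/2 is relative to no ligand; at least duplicate, averaged.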
# U2OS [9] = assay: Induction of DNA damage in human U2OS cells assessed as fold increase in gammaH2AX phosphorylation at […] by measuring fold change at 10 uM incubated for 24 hrs by immunofluorescence microscopy; format: functional
# Summary of the method: (§4)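 U2OS cells treated 24 h. Fixed with 4% formaldehyde, permeabilized with 0.5% Triton X-100, blocked with 8% BSA, stained with anti-γH2AX (1:500) and Alexa Fluor 594 secondary, DAPI counterstain. Fluorescence microscopy signal quantified as fold over untreated.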
# Quadruplex DNA [10] = assay: Stabilization of F-c-kit1-T quadruplex DNA (unknown origin) by measuring difference in melting temperature t1/2 by FRET assay; format: nucleic-acid assay
# Summary of the method: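 FRET melting of 0.2 μM prefolded FAM/TAMRA-labelled c-kit1 in 5 mM potassium phosphate pH 7.0 with 20 mM KCl, with ligand at 2 molar equiv. Unlabelled hairpin competitor added at 3 or 10 μM (15 or 50 equiv). FAM emission at 520 nm (excitation 492 nm) followed from 15 to 90 °C at 0.2 °C/min. ΔT1/2 versus no ligand. At least duplicate.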
# Quadruplex DNA [11] = assay: Stabilization of human Tel26 G4 quadruplex DNA assessed as thermal stability by measuring difference in melting temperature t1/2 by circular dichroism spectroscopy; format: nucleic-acid assay
# [12] = Stabilization of F-c-kit1-T (unknown origin) assessed as difference in melting temperature t1/2 in presence of d(CGC GAA TTC GCG TIT CGC GAA TTC GCG) DNA hairpin (unknown origin) measured at 1:15 G4 to hairpin DNA ratio by FRET assay; summary of the method: as §3
# [13] = Cytotoxicity against mouse MNMCA1 cells assessed as cell survival preincubated for 24 hrs with compound further incubated for 48 hrs in drug free medium by MTT assay; format: functional, cell-based; summary of the method: as §2
# Quadruplex DNA [14] = assay: Stabilization of c-kit2 G4 quadruplex d(CGGGCGGGCGCTAGGGAGGGT) DNA (unknown origin) assessed as thermal stability by measuring difference in melting temperature t1/2 by circular dichroism spectroscopy (reference value: 61.5 +/- 0.5 degC); format: nucleic-acid assay
# Quadruplex DNA [15] = assay: Stabilization of c-myc G4 quadruplex d(TTAGGGTTAGGGTTAGGGTTAGGGTT) DNA (unknown origin) assessed as thermal stability by measuring difference in melting temperature t1/2 by circular dichroism spectroscopy (reference value: 72 +/- 0.5 degC); format: nucleic-acid assay
# U2OS [16] = assay: Induction of DNA damage in human U2OS cells assessed as increase in gammaH2AX phosphorylation at S139 incubated for 24 hrs by immunofluorescence microscopy; format: functional, cell-based; settings: read-out: IC50 (the source's name); summary of the method: as §4
# [17] = Genotoxicity in mouse MNMCA1 cells assessed as induction of micronuclei formation measured after 24 hrs by DAPI staining based analysis; format: toxicity, cell-based; settings: mnmca1, 24 h
# Quadruplex DNA [18] = assay: Displacement of thiazole orange from c-kit2 G4 quadruplex d(CGGGCGGGCGCTAGGGAGGGT) DNA (unknown origin) assessed as relative affinity by fluorescent intercalator displacement assay; format: nucleic-acid assay
# Summary of the method: (§5)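 G4 DNA at 0.25 μM with 0.5 μM thiazole orange in 5 mM potassium phosphate pH 7.0 containing 20 mM KCl (LiCl for c-myc), 20 °C. Ligand titrated from 0.5 to 20 molar equiv with 3 min equilibration per addition. Excitation 485 nm, emission 500–650 nm. %displacement = 100 − (F/F0×100); DC50 is the concentration displacing 50% TO. Duplicate titrations.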
# Quadruplex DNA [19] = assay: Displacement of thiazole orange from c-kit1 G4 quadruplex d(DNA AGGGAGGGCGCTGGGAGGAGGG) DNA (unknown origin) assessed as relative affinity by fluorescent intercalator displacement assay; format: nucleic-acid assay; summary of the method: as §5
# MNMCA1 = assay: Activation of IFN-beta in mouse MNMCA1 cells at 15 to 30 uM pretreated for 24 hrs followed by 48 hrs of drug recovery by ELISA; format: functional, cell-based; settings: dose 15-30 µM, time 72.0 hrs
# Summary of the method: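 MNMCA1 cells treated 24 h with compound at 15 or 30 μM, then 48 h recovery in fresh drug-free medium. IFN-B protein measured by ELISA in collected culture supernatants.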
# Quadruplex DNA [20] = assay: Stabilization of G4 quadruplex DNA in human U2OS cells assessed as BG4 foci formation by measuring fold increase in G4 structure at 10 uM by immunofluorescence microscopy; format: cell-based
# Summary of the method: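 U2OS cells on coverslips treated for […]. Fixed in methanol/acetic acid 3:1, permeabilized with 0.1% Triton X-100, blocked in 2% milk. Stained with 0.5 μg BG4 for 2 h, then anti-FLAG and Alexa Fluor 488 secondary. Signal quantified as fold over untreated.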
# Quadruplex DNA [21] = assay: Displacement of thiazole orange from c-myc G4 quadruplex d(TTAGGGTTAGGGTTAGGGTTAGGGTT) DNA (unknown origin) assessed as relative affinity by fluorescent intercalator displacement assay; format: nucleic-acid assay; summary of the method: as §5
SMILES,fold change (FC) [1],ΔTm (Quadruplex DNA [2]),Kd (Quadruplex DNA [3]),Kd (Quadruplex DNA [4]),IC50 (U2OS [5]),ΔTm [6],Kd (Quadruplex DNA [7]),ΔTm [8],fold change (FC) (U2OS [9]),ΔTm (Quadruplex DNA [10]),ΔTm (Quadruplex DNA [11]),ΔTm [12],IC50 [13],ΔTm (Quadruplex DNA [14]),ΔTm (Quadruplex DNA [15]),EC50 (U2OS [16]),other results
OCc1c(-c2ccccc2)nc2n1ccc1nc(-c3ccccc3)c(/C=N/NC3=NCCN3)n12,2.5,7.1 °C,37 µM,8 µM,24.5 µM,1.3 °C,2.5 µM,8.4 °C,1.55,8 °C,2 °C,7.8 °C,12.1 µM,14.7 °C,1.7 °C,24 µM,
N=C(N)N/N=C/c1c(-c2ccccc2)nc2ccn3c(CO)c(-c4ccccc4)nc3n12,2.5,9.7 °C,8 µM,2 µM,14.3 µM,2.3 °C,1.3 µM,12.1 °C,2.32,10 °C,1.8 °C,11.1 °C,35.7 µM,18.6 °C,2.8 °C,14 µM,
Cc1ccc(-c2nc3ccn4c(/C=N/NC(=N)N)c(-c5ccccc5)nc4n3c2/C=N/NC(=N)N)cc1,,18.2 °C,1.5 µM,0.03 µM,46.8 µM,1.3 °C,0.04 µM,19.2 °C,,25.4 °C,4.8 °C,22.2 °C,38.5 µM,> 30 °C,16.9 °C,46 µM,fold change (FC) [17]: 0.4; IC50 (Quadruplex DNA [18]): 1.4 µM; IC50 (Quadruplex DNA [19]): 1.4 µM; Activity (MNMCA1): Active; fold change (FC) (Quadruplex DNA [20]): 2.4; IC50 (Quadruplex DNA [21]): 1.6 µM
